In ChEMBL document CHEMBL5724801, “EUbOPEN Chemogenomics Library - Multiplex” (2024):
Values joined by “and” are separate entries in the source; they are usually repeats but may differ in a detail not shown here. Identical values can stand only once.

What was measured:
Fibroblast = assay: Multiplex assay against human fibroblast; assay type: toxicity, cell-based
In short: (§1)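 With compound added, live cells were imaged on a CQ1 microscope at 37°C and 5% CO2; staining with Hoechst33342, BioTracker Green Microtubule Cytoskeleton Dye, MitoTracker Red and Annexin V Alexa Fluor 680 had been done at seeding. The CellPathfinder machine-learning gating scheme split cells into Hoechst high-intensity objects or normal cells, normal cells into healthy, pyknosed or fragmented nuclei, and pyknosed cells into mitotic or apoptotic. The tubulin, mitochondrial-mass and membrane-permeability phenotypes are per cents of healthy-nucleus cells.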

U2OS = assay: Multiplex assay against U2OS; assay type: toxicity, cell-based; conditions: human; in short: as §1
[1] = 24 h, 1 µM, compound concentration 1 uM
[2] = 24 h, 10 µM, compound concentration 10 uM
[3] = 48 h, 1 µM, compound concentration 1 uM
[4] = 48 h, 10 µM, compound concentration 10 uM
[5] = 12 h, 1 µM, compound concentration 1 uM
[6] = 12 h, 10 µM, compound concentration 10 uM

## C=CC(=O)Nc1cc(Nc2nccc(-n3cc(CN(C)C)c(-c4ccccc4)n3)n2)c(OC)cc1N1CCOCC1 [LAZERTINIB]
Fibroblast; [1]
  Population Pyknosed Nuclei (%): 31.25% and 15.02%
  Population Tubulin-Different-Phenotype (%): 34.02% and 66.32%
  Total Cell Count: 160 and 253
Fibroblast; [2]
  Population Apoptotic (%): 52.31% and 34.69%
  Population Healthy Nuclei (%): 37.75% and 81.53%
  Population Hoechst High Intensity Objects (%): 0%
  Population Membrane Permeable-Phenotype (%): 5.26% and 2.72%
  Population Mitochondria Different-Phenotype (%): 43.86% and 34.14%
  Population Mitotic Cells (%): 47.69% and 65.31%
  Population Normal (%): 100%
  Population Tubulin-Different-Phenotype (%): 57.89% and 76.44%
  Total Cell Count: 151 and 406
Fibroblast; [3]
  Population Apoptotic (%): 16.67% and 20.83%
  Population Fragmented Nuclei (%): 12.14% and 10.42%
  Population Healthy Nuclei (%): 77.46% and 80.31%
  Population Hoechst High Intensity Objects (%): 0%
  Population Membrane Permeable-Phenotype (%): 0.75% and 1.92%
  Population Mitochondria Different-Phenotype (%): 11.19% and 8.17%
  Population Mitotic Cells (%): 83.33% and 79.17%
  Population Normal (%): 100%
  Population Pyknosed Nuclei (%): 10.4% and 9.27%
  Population Tubulin-Different-Phenotype (%): 27.61% and 62.5%
  Total Cell Count: 173 and 259
Fibroblast; [4]
  Population Apoptotic (%): 64.71% and 51.61%
  Population Fragmented Nuclei (%): 24.65% and 10.26%
  Population Healthy Nuclei (%): 51.41% and 82.52%
  Population Hoechst High Intensity Objects (%): 0%
  Population Membrane Permeable-Phenotype (%): 1.37% and 2.82%
  Population Mitotic Cells (%): 35.29% and 48.39%
  Population Normal (%): 100%
  Population Tubulin-Different-Phenotype (%): 49.32% and 60.73%
U2OS; [5]
  Population Apoptotic (%): 37.5% and 46.67%
  Population Fragmented Nuclei (%): 2.41% and 2.92%
  Population Healthy Nuclei (%): 85.54% and 75.18%
  Population Hoechst High Intensity Objects (%): 0%
  Population Membrane Permeable-Phenotype (%): 40.14% and 54.37%
  Population Mitotic Cells (%): 62.5% and 53.33%
  Population Normal (%): 100%
  Population Pyknosed Nuclei (%): 12.05% and 21.9%
  Population Tubulin-Different-Phenotype (%): 55.63% and 64.08%
  Total Cell Count: 332 and 137
U2OS; [6]
  Population Apoptotic (%): 49.07% and 38.89%
  Population Fragmented Nuclei (%): 3.84% and 4.81%
  Population Healthy Nuclei (%): 68.54% and 60.58%
  Population Hoechst High Intensity Objects (%): 0%
  Population Membrane Permeable-Phenotype (%): 48.88% and 50.79%
  Population Mitotic Cells (%): 50.93% and 61.11%
  Population Normal (%): 100%
  Population Pyknosed Nuclei (%): 27.62% and 34.62%
  Population Tubulin-Different-Phenotype (%): 97.39% and 85.71%
U2OS; [1]
  Population Apoptotic (%): 29.69% and 52.94%
  Population Fragmented Nuclei (%): 2.35% and 3.45%
  Population Healthy Nuclei (%): 80.94% and 73.1%
  Population Hoechst High Intensity Objects (%): 0%
  Population Membrane Permeable-Phenotype (%): 20% and 30.19%
  Population Mitotic Cells (%): 70.31% and 47.06%
  Population Normal (%): 100%
  Population Pyknosed Nuclei (%): 16.71% and 23.45%
  Population Tubulin-Different-Phenotype (%): 32.58% and 42.45%
  Total Cell Count: 383 and 145
U2OS; [2]
  Population Apoptotic (%): 55.04% and 53.66%
  Population Fragmented Nuclei (%): 3.46% and 5.83%
  Population Healthy Nuclei (%): 64.69% and 54.37%
  Population Hoechst High Intensity Objects (%): 0.25% and 0%
  Population Membrane Permeable-Phenotype (%): 39.69% and 35.71%
  Population Mitotic Cells (%): 44.96% and 46.34%
  Population Normal (%): 99.75% and 100%
  Population Pyknosed Nuclei (%): 31.85% and 39.81%
  Population Tubulin-Different-Phenotype (%): 93.51% and 87.5%
U2OS; [3]
  Population Apoptotic (%): 61.96% and 68.33%
  Population Fragmented Nuclei (%): 3% and 6.88%
  Population Healthy Nuclei (%): 79.78% and 55.62%
  Population Hoechst High Intensity Objects (%): 0%
  Population Mitotic Cells (%): 38.04% and 31.67%
  Population Normal (%): 100%
  Population Pyknosed Nuclei (%): 17.23% and 37.5%
  Population Tubulin-Different-Phenotype (%): 15.02% and 28.09%
U2OS; [4]
  Population Apoptotic (%): 64.5% and 69.23%
  Population Fragmented Nuclei (%): 5.97% and 5.31%
  Population Healthy Nuclei (%): 59.26% and 60.18%
  Population Hoechst High Intensity Objects (%): 0%
  Population Membrane Permeable-Phenotype (%): 31.6% and 30.88%
  Population Mitotic Cells (%): 35.5% and 30.77%
  Population Normal (%): 100%
  Population Pyknosed Nuclei (%): 34.77% and 34.51%
  Population Tubulin-Different-Phenotype (%): 77.43% and 79.41%
